High-throughput results (PubChem)
Autophagy HCS: autophagy modulation, high-content screen; AID 463193; MEF GFP-LC3 puncta imaging; test concentration mostly 10 µM; calls only at 10 µM (by protocol); 0.98% of 190,000 active;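 active = percentage of spot-positive cells more than 3 SD above its plate mean, without a fluorescence outlier flag or 80% toxicity; inconclusive = no clear call, values can overlap the other calls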;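 note: spot-positive cell cutoff set from DMSO-treated cells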
Dynein cargo inh: dynein cargo transport inhibition; 3617.4 mouse cells, GR-EGFP nuclear translocation imaging; test concentration mostly 20 µM; stimulated with dexamethasone, 1 µM; active compounds read low; z-score, hits read low; 0.47% of 220,000 active;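 active = plate z-score of nuclear minus cytoplasmic receptor signal below a set negative limit, without overly bright fluorescence or cell loss, cut at about -3.5 in these data, passing the limit was not always enough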;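 note: z-score of nuclear minus cytoplasmic ring GR-EGFP intensity difference per well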
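Buffer or medium: tetracycline-free induction medium containing charcoal-stripped FBS / Reagent: dexamethasone agonist, 1.0 µM final, for 30 min / Technique: automated 10x imaging of fixed Hoechst-stained cells / Times: induction 48 h, compound 1 h, agonist 30 min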
Ins promoter up: MIN6 insulin promoter up-regulation; MIN6 insulin promoter-GFP reporter, high-content imaging; active compounds read high; 0.3% of 190,000 active; z-score at 5 µM; AID 1625;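 active = z-score above 3 at 5 µM with at least 500 cells counted in the well; inconclusive = wells under 500 cells, flagged as cytotoxic or low count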
Insulin prom inh: TRM-6 insulin promoter activity inhibition | AID 1273 | TRM-6 cells (human fetal islet line), insulin promoter-eGFP reporter, imaging; reporter expression induced with tamoxifen | 0.9% of 130,000 active | inhibition, % at 2 µM;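 active = inhibition above the mean plus 3 SD, with well images judged a real hit on visual review, cut at about 60% in these data, passing the limit was not always enough; inconclusive = inhibition over the cutoff but images rejected on review; inactive = inhibition not above the cutoff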
Furin inh: inhibitors of human furin; P09958; purified furin, fluorogenic substrate cleavage; inhibition, % at 20 µM or 30 µM; AID 463115; 0.061% of 220,000 active; in the data active = inhibition above about 25%
Target sequence (P09958 108-714 limits assumed): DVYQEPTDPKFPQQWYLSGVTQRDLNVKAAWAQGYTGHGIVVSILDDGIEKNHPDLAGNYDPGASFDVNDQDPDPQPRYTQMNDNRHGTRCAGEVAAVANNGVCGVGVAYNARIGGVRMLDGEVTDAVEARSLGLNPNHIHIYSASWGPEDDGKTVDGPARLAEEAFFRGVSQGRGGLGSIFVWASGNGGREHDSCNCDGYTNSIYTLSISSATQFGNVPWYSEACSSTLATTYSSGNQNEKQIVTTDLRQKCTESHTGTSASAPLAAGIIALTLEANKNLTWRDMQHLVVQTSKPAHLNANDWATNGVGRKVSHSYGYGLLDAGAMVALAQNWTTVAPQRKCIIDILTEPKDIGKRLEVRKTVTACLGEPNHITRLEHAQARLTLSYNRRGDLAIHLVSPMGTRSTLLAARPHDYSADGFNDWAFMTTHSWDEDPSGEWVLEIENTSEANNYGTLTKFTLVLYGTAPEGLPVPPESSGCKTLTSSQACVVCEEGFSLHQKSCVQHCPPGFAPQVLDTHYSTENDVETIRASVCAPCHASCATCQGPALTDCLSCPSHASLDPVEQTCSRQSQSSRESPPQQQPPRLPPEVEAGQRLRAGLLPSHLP
HSV replic up: HSV replication enhancement; HSV replication augmentation in cells, fold increase; 0.005% of 220,000 active; AID 1956; maximum fold increase; in the data active = maximum fold increase above about 1.5; inconclusive = no clear call, values can overlap the other calls; tested in PC3 cells
Dynein confirm: dynein cargo transport inhibition, confirmation; shares compounds with Dynein cargo inh; 69% of 1,000 active; AID 463116; 3617.4 GR-EGFP nuclear translocation imaging, dexamethasone-induced; calls only at 20 µM;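 active = inhibition of receptor movement into the nucleus at or above a set limit in both runs, with normal cell brightness and cell count; inconclusive = limit reached in only one run, brightness and count normal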;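 note: dexamethasone at 1 µM final in well for 30 min; nuclear minus cytoplasmic GR-EGFP mean intensity difference in channel 2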
* = called active by the depositor; i = inactive; ? = inconclusive; . = not tested or not shown; + = active, no number. Hits are enriched below; roughly 2% of the tested compounds scored in any of these assays.

SMILES	Autophagy HCS	Dynein cargo inh	Ins promoter up	Insulin prom inh	Furin inh	HSV replic up	Dynein confirm
Cc1ccc(S(=O)(=O)NC(=O)Nc2cc(C(C)(C)C)on2)cc1	.	-0.498	.	.	-16.8	i	.
COc1cc2c(cc1OC)C(SC)=NC1(CCCC1)C2	i	-3.56*	-0.09	.	-19.8	i	+
COc1cccc(CN2CCN(c3nc4nonc4nc3N3CCCCC3)CC2=O)c1	i	1.4	0.43	.	-0.4	i	.
O=c1[nH]sc2ccccc12	i	-3.8*	0.77	-55.0	-21.1	i	+
Cc1c(N=C2C=CC(=O)c3ccccc32)c(=O)n(-c2ccccc2)n1C	i	-4.67*	0.29	.	-12.3	i	+
COC(=O)c1ccc(C(C(=O)NC2CCCCC2)N(Cc2ccc(F)cc2)C(=O)Cc2cccs2)cc1 (stereo not given)	i	-0.771	-0.45	-44.4	-14.0	i	.
Cn1ncc2c1ncn1nc(COc3ccc4ccccc4c3)nc21	i	-0.683	1.68	.	-15.1	i	.
COc1ccc(C(=O)n2nc(-c3ccco3)nc2SC)cc1OC	i	-3.95*	0.41	-168.8	-10.9	i	i
Cn1cc(Br)c(-c2cccc(NC(=O)CCC(=O)O)c2)n1	.	-0.0827	0.47	.	-8.0	i	.
Cc1cc(C)n2nnnc2n1	.	-0.948	0.26	.	-20.4	i	.
Cc1ccnc(NS(=O)(=O)c2cnc(Cl)c(Br)c2)c1	i	-0.825	-0.09	.	-20.7	i	.
COc1ccc(C(=O)/C=C/C(=O)N(CC(=O)NC2CCCCC2)Cc2ccccc2OC)c(O)c1	i	-4.47*	-0.33	.	10.5	i	+
COC(=O)[C@@H]1CCCN1C(=O)CCc1nnc(CCC2CCCCC2)o1	i	-1.23	.	30.4	-9.0	i	.
CCN1CCN(c2ccc(NC(=O)c3ccc([N+](=O)[O-])o3)cc2Cl)CC1	i	-4.2*	0.34	i	-1.7	i	+
Cc1cc(NC(=O)c2cc(-c3ccc(C)s3)nc3ccccc23)no1	i	0.0771	1.25	.	-19.9	i	.
CCOC(=O)C(C(=O)OCC)C(C(=O)OCC)N1CCOCC1 (stereo not given)	i	-4.56*	.	-50.0	-19.4	i	+
O=C(COC(=O)Cc1ccccc1F)Nc1cc(S(=O)(=O)N2CCOCC2)ccc1N1CCCC1	i	-0.732	0.49	.	-11.4	i	.
Cc1ccc(C2C3CSCC=C3C(C#N)=C(N)C2(C#N)C#N)cc1 (stereo not given)	i	-4.05*	-1.87	3.9	-18.9	?	i
O=C1/C(=C/c2ccccc2[N+](=O)[O-])COc2ccccc21	i	-5.72*	0.55	.	-24.2	i	+
COc1ccc([N+](=O)[O-])c(S(=O)(=O)c2ccc(Cl)cc2)n1	.	-4.95*	0.02	.	-7.3	i	+
CCC(C)(C)c1ccc(OCCCC[n+]2cccc(C)c2)c(C(C)(C)CC)c1	i	-4.79*	?	-11.1	-16.5	i	i
Cc1ccc(/C=C2\CCC3=C2OC(N)=C(C#N)C3c2ccc(C)cc2)cc1 (stereo not given)	+	-8.97	2.12	.	-13.6	?	i
S=C(NCC1CC1)N/N=C/c1ccccc1Cl	.	0.0904	-0.83	.	-14.4	i	.
CCC(=O)N1CCN(c2ccc(NC(=O)c3ccc([N+](=O)[O-])o3)cc2Cl)CC1	i	-4.98*	-0.69	.	2.0	i	+
CC(C)(C)C(=O)/C=c1\s/c(=C\c2ccc(-c3ccc([N+](=O)[O-])cc3)o2)c(=O)n1CC(=O)NC(N)=O	.	-7.95*	.	.	-13.6	?	+
SMILES	Autophagy HCS	Dynein cargo inh	Ins promoter up	Insulin prom inh	Furin inh	HSV replic up	Dynein confirm
CCOC(=O)/C=C/C(=O)Nc1ccccc1-c1ccccc1NC(=O)/C=C/C(=O)OCC	i	-4.13*	0.5	.	-19.5	i	+
COc1ccc(Br)c(C(=O)N2CCN(S(=O)(=O)c3cccs3)CC2)c1	.	-0.457	-0.07	.	-26.1	i	.
Cc1c(-c2ccc(O)cc2)nc2nc(-c3ccccc3)c(-c3ccccc3)nn12	.	-5.28	.	.	-16.6	i	+
CC(c1ccccc1)N1CCN(C(=O)CCl)CC1 (stereo not given)	i	-4.94*	-0.44	.	-29.8	i	i
CCOc1ccc(-n2c(N)c(C(=O)NCc3ccco3)c3nc4ccccc4nc32)cc1	i	-0.854	-0.46	-150.8	-24.2	i	.
C=CCN(CC=C)C(=O)Nc1cc(OC)ccc1OC	.	0.363	-0.45	.	-30.5	i	.
O=S(=O)(Nc1ccc2c(c1)nc1n2CCN(Cc2ccccc2)C1)c1ccccc1	i	-3.22	.	23.8	1.3	i	.
COc1cccc(-n2nnnc2S(C)(=O)=O)c1	i	-4.51*	.	53.6	-18.5	i	+
C#CC(=O)N(c1ccc(OC)c(OC)c1)C(C(=O)NC1CCCC1)c1cccs1 (stereo not given)	i	-4.73*	-0.42	-212.5	-25.6	i	+
CCCCCCN1C=CC(=C/C=C(\C#N)C(=O)OCC)C=C1	+	-3.83	.	-132.6	-7.8	?	?
Cc1ccc(Cn2cc(/C=N/Nc3ccc([N+](=O)[O-])cn3)c3ccccc32)cc1	+	-4.6	2.34	.	-12.6	?	+
O=C(CC1N=C(Cc2ccccc2)NNC1=O)N/N=C/c1ccc([N+](=O)[O-])cc1 (stereo not given)	i	0.222	0.09	.	-10.8	i	.
O=[N+]([O-])c1ccc(C=Nc2ccc(Cl)c([N+](=O)[O-])c2)s1	i	-5.65*	-0.82	.	-25.4	i	+
CCN1C/C(=C/c2ccc(N3CCOCC3)cc2)C(=O)/C(=C/c2ccc(N3CCOCC3)cc2)C1	i	-3.56	0.95	.	-1.8	.	+
CCOc1ccccc1NC(=O)CCC(=O)Nc1ccccc1OCC	i	0.343	0.19	3.6	-11.4	i	.
COCCNc1nc2c(c(=O)n(C)c(=O)n2C)n1Cc1cccc(C)c1	i	0.121	.	.	-24.1	i	.
CC(=O)N1/C(=C/c2ccc(N(C)C)cc2)C(=O)c2ccccc21	i	-5.77*	-0.6	13.3	-19.0	i	+
CC(C)Oc1cccc(C(=O)NC(=S)Nc2ccccc2)c1	i	0.0592	0.09	16.7	-12.7	i	.
O=c1c(Cl)c(Cl)cnn1Cc1nnc(-c2ccc(Cl)cc2)o1	i	-4.78*	?	i	-9.5	i	+
CCN(CC)CCCNC(=O)c1ccc2c(Cl)c3c(nc2c1)CCCC3	i	-3.91*	-0.11	-35.7	-22.0	i	+
O=C(COC(=O)c1ccc(Cl)c(S(=O)(=O)NCc2ccccc2)c1)NCC1CCCO1 (stereo not given)	i	-1.27	-0.68	.	-17.4	i	.
